Source: ChEMBL document CHEMBL4613270, “Structure-Activity Relationship Study Enables the Discovery of a Novel Berberine Analogue as the RXRα Activator to Inhibit Colon Cancer” (J Med Chem, 2020)

Tested on: KM12C
Test: Inhibition of cell proliferation of human KM12C cells incubated for 15 hrs by MTT assay
Format: functional, cell-based
Outline: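 Cells plated at 1×10⁴ per well, incubated overnight at 37 °C, then exposed to a concentration series for 15 h. MTT (5 mg/mL stock) added for 4 h at 37 °C. Formazan dissolved in DMSO and absorbance read at 570 nm. IC50 derived from the dose-response curve.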

| SMILES | IC50 [µM] |
| --- | --- |
| COc1ccc2cc3[n+](cc2c1)CCc1cc2c(cc1-3)OCO2 | 52.7 |
| COc1cccc2c[n+]3c(cc12)-c1cc2c(cc1CC3)OCO2 | 118 |
| c1c2c(cc3c1OCO3)-c1cc3cc4c(cc3c[n+]1CC2)OCO4 | 57.2 |
| COc1cc2c(cc1OC)-c1cc3ccccc3c[n+]1CC2 | > 600 |
| COc1ccc2c(c1)CC[n+]1cc3cc(OC)c(OC)cc3cc1-2 | 83.5 |
| COc1ccc2c(c1)CC[n+]1cc3ccccc3cc1-2 | 129 |
| COc1cc2c(cc1OC)-c1cc3c(OC)cccc3c[n+]1CC2 | 270 |
| COc1cc2c(cc1OC)-c1cc3cccc(OC)c3c[n+]1CC2 | 166 |
| COc1cc2cc3[n+](cc2cc1OC)CCc1cc2c(cc1-3)OCO2 [PSEUDOBERBERINE] | 467 |
| COc1ccc2c(c1)CC[n+]1cc3c(OC)c(OC)ccc3cc1-2 | 37.9 |
| c1ccc2c[n+]3c(cc2c1)-c1cc2c(cc1CC3)OCO2 | 79.7 |
| COc1ccc2c(c1)CC[n+]1cc3cc4c(cc3cc1-2)OCO4 | 46.4 |
| COc1cc2c(cc1OC)-c1cc3ccc(OC)c(OC)c3c[n+]1CC2 [PALMATINE CHLORIDE] | 393 |
| COc1cc2c(cc1OC)-c1cc3cc(OC)c(OC)cc3c[n+]1CC2 | > 600 |
